Test results reported in the M2OR odorant receptor database.

The compounds below were run against T1, OR8D1 (Homo sapiens) (UniProt Q8WZ84). Conditions: stereoisomer not certain.
T1 sequence (whole entry): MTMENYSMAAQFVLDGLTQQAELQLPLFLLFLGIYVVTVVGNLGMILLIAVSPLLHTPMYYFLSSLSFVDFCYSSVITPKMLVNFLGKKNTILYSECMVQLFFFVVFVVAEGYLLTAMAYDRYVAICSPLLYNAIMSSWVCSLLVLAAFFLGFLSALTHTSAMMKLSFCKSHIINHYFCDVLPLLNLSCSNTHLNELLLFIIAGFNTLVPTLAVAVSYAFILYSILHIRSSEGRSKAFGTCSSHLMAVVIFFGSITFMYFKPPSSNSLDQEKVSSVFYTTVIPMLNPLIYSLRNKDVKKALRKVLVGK
Outline: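 Assay methods differ from source to source, frequently being transient luciferase assays in mammalian cell lines. For each receptor–molecule pair, the label responsive (active) applies when the original authors judged the measured signal statistically different from baseline, and non-responsive (inactive) applies otherwise.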

| SMILES | odorant receptor agonist call |
| --- | --- |
| CCCCC(CC)CCC(=O)O (configuration not stated) | inactive |
| CCC(C)CCC(=O)[O-] (configuration not stated) | inactive |
| CCC=CCCC=O | inactive |
| CC(C)(S)CCOC=O | inactive |
| CC(=O)c1cnccn1 | inactive |
| CC=Cc1ccc(OC)cc1 | inactive |
| CCOC(=O)C(C)CC (configuration not stated) | inactive |
| CC(=O)OCCc1ccccc1 | inactive |
| CCCCCc1ccccn1 | inactive |
| CCC(C)CO (configuration not stated) | inactive |
| CCC=CCC=O | inactive |
| CCCCCCCCCC(=O)OCC | inactive |
| CCC(C)c1nccnc1OC (configuration not stated) | inactive |
| SCc1cccs1 | inactive |
| CCc1ncc(C)nc1CC | inactive |
| CCCCCC=CC=CC=O | inactive |
| COc1nccnc1CC(C)C | inactive |
| CCCCC(=O)OCC | inactive |
| CCOC(=O)CC(C)C | inactive |

| SMILES | odorant receptor agonist call |
| --- | --- |
| CC(=O)c1ccc(C)cc1 | inactive |
| C=C(C)c1ccc(C)cc1 | inactive |
| C=Cc1ccc(O)cc1 | inactive |
| CC(=O)OCC=Cc1ccccc1 | inactive |
| Cc1ccc(O)cc1 | inactive |
| COC(=O)C(C)C | inactive |
| CCCCC1OC(=O)CC1C (configuration not stated) | inactive |
| CCC=CCCC=CC=O | inactive |
| CC(=O)C=CC1=C(C)CCCC1(C)C | inactive |
| CCOC(=O)CCC(C)C | inactive |
| C=CCSC | inactive |
| CCCCCCCCC1CCC(=O)O1 (configuration not stated) | inactive |
| CC(C)CCCCCCCCCCC=O | inactive |
| CCCC(=O)OCC | inactive |
| CCCCCCOC(C)=O | inactive |
| CCCCCCCCCC(=O)[O-].[H+] | inactive |
| C=CC(=O)CC=CCC | inactive |
| CCCCCC=CC=O | inactive |
